From PubChem
Hits are enriched below; roughly 1.5% of the tested compounds scored in any of these assays.
Bfl-1 A1 inh: inhibitors of the anti-apoptotic protein A1, read as caspase activation; MEF A1-2A-BIM cells, Caspase-Glo 3/7 luminescence, 3 h; percent of clofoctol response, vehicle zero; caspase activation, % (concentration not given with the values); 0.066% of 330,000 active; AID 2462;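 active = over half of replicate activation scores above 10%, or exactly half above 10 with the replicate mean above 10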
LANA-H2B inh: blocks KSHV LANA binding to histone H2A/H2B; inhibition, % (concentration not given with the values); AID 2629; Q9QR71; 0.6% of 320,000 active; cell-free LANA-H2A/H2B peptide, fluorescence polarization; in the data active = inhibition mostly above about 10%, no sharp cut-off; inactive = mostly below about 6.7%
CSN inh: blocks human CSN-mediated cullin deneddylation; 0.38% of 360,000 active; Purified CSN, SCF-Nedd8-OG deneddylation, fluorescence polarization; inhibition, % at 12.5 µM; AID 651999;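 active = pattern-corrected inhibition above about 35%, with an unprinted fluorescence ratio check between 0.5 and 1.5, limit read from the data, passing the limit was not always enough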;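 note: 0% = enzyme with substrate and 100% = substrate without enzyme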
Target sequence (Q92905 whole entry, looked up, one chain of several): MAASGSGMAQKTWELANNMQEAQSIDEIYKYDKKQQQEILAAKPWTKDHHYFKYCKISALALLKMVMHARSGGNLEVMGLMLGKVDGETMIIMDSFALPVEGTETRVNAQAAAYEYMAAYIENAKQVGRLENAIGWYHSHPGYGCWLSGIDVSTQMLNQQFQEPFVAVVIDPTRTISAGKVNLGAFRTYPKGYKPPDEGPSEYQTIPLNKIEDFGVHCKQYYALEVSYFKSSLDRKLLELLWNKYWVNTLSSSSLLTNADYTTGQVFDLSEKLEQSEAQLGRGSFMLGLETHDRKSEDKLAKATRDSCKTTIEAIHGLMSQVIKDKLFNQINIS
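Test system: purified human Csn5 enzyme expressed in HEK293T cells. Amount: 0.24 nM enzyme. Reagent: SCFSkp2-Nedd8OG substrate at 10 nM final. Schedule: 90 min incubation of compound, enzyme and substrate at room temperature. Detection: fluorescence polarization. Read-out: % inhibition of substrate cleavage by Csn5.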
HNF4A DNA FP: change in binding of human HNF4 alpha to DNA; P41235; HNF4a-FITC DNA binding, fluorescence polarization, 1 h; activity change, % at 10 µM; 0.3% of 360,000 active; AID 1224865; in the data active = activity change above about 30%, passing the limit was not always enough
ZTA counter: ZTA (EBV) inhibition in EBNA-1 counter-screen | AID 2234 | ZTA-DNA binding, fluorescence polarization | inhibition, % at 11 µM | P03206 | 0.15% of 320,000 active; in the data active = inhibition above about 33%
Target sequence (P03206 whole entry, looked up): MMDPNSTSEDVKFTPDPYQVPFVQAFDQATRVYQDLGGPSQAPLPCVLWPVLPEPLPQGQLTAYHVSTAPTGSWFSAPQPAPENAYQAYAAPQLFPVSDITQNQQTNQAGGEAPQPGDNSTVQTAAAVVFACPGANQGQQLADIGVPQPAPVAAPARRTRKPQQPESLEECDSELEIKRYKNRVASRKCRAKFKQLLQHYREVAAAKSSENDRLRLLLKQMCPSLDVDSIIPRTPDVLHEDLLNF
EBNA-1 inhibitor: blocks EBNA-1 binding to DNA. 0.34% of 300,000 active. EBNA-1 DNA binding, fluorescence polarization. AID 1950. inhibition, % at 14.8 µM; in the data active = inhibition above about 28%
EBNA-1 inh conf: EBNA-1 (EBV) inhibition, confirmation; 35% of 830 active; shares compounds with EBNA-1 inhibitor; Recombinant EBNA-1 DBD, Cy5-DNA fluorescence polarization; inhibition, % at 14.8 µM;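 active = mean inhibition across replicates above a set limit taken from the earlier primary screen, cut at about 28% in these data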;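 note: plate controls were EBNA-1 protein with DMSO for no effect and wells lacking EBNA-1 for full effect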
ZTA counter trip: blocks Epstein-Barr virus ZTA in triplicate, EBNA-1 counter-screen | AID 2328 | Zta-ZRE DNA binding, Cy5 fluorescence polarization | shares compounds with EBNA-1 inhibitor | inhibition, % at 11.1 µM | 830 tested, under 10 active;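 active = mean inhibition over triplicates above a set limit taken from the primary EBNA-1 screen, cut at about 37% in these data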;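 note: purified full length Zta protein with Cy5 labeled ZRE DNA probe; 0% = Zta with DMSO and 100% = wells lacking Zta protein; inhibitors lower polarization by freeing the labeled DNA probe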
* hit, by the source's call; . = not tested or not shown; ! = a repeat was not active.

SMILES | Bfl-1 A1 inh | LANA-H2B inh | CSN inh | HNF4A DNA FP | ZTA counter | EBNA-1 inhibitor | others
CCCNC(=O)N1[C@H]2CC[C@@H]1C(C(=O)OC)=C(c1ccc(OC)c(OC)c1)C2 | -1 | -3 | -4 | 4 | -9 | .
O=C1NC(=S)NC(=O)C1C1CCCCC1 | 0 | 15* | -3 | 6 | -7 | -2
CNc1ccc2nc3ccccc3[n+](C)c2c1 | 0 | 6 | -3 | -17 | 83* | 45*
Oc1ccc(Cl)cc1 | . | . | 1 | 1 | . | .
C[N+](C)(C)CCc1ccc(O)cc1 | 0 | 11* | -1 | 0 | -18 | -8
COc1cc2c(cc1OC)C13CCN4C=C5CCOC6CC(=O)N2C1C6C5CC43 (stereo not drawn) | . | . | -1 | 4 | . | .
C/C(=N\N1CCCCC1c1cccnc1)c1c(O)n(C2CCCCC2)c(=S)[nH]c1=O (stereo not drawn) | 0 | -3 | 7 | 61* | -6 | 2
COC(=O)C1=C(c2ccccc2)C[C@@H]2CC[C@H]1N2C(=O)N1CCOCC1 | 0 | 5 | 4 | -1 | 6 | -9
COC(=O)C1=C(c2cc3ccccc3s2)C[C@@H]2CC[C@H]1N2C(=O)NC1CCCCC1 | 0 | 3 | 5 | -1 | -5 | 4
O=c1c2ccccc2nc(/C=C/c2ccccn2)n1-c1ccccc1 | -1 | -2 | 3 | 1 | 151* | 118*
Cn1c(O)c(/C=N/NC(=O)c2ccncc2)c(=O)[nH]c1=S | -1 | -2 | 8 | 2 | 6 | 3
Nc1c(C(=O)NCC2CCCO2)c2nc3ccccc3nc2n1Cc1ccco1 (stereo not drawn) | 0 | 5 | 3 | 3 | -1 | 1
CCN1CCN(S(=O)(=O)c2ccc(Cl)c(C(=O)Nc3ccc(C(=O)N(CC)CC)cc3)c2)CC1 | 0 | -3 | 5 | 3 | 3 | -5
COc1ccc(-n2c(/C=C/c3ccc(O)c(O)c3)nc3ccccc3c2=O)cc1 | 0 | -2 | 24 | 20 | -5 | -7
CCOC(=O)c1cc2ccccc2n1C1CCN(Cc2ccccc2)CC1 | . | . | 4 | 3 | . | .
COc1cc(/C=C/[N+](=O)[O-])ccc1OC(=O)c1cccnc1 | 8.0* | 1 | 4 | 0 | . | .
Cc1nc2ccccc2c(=O)n1-c1c(Cl)cccc1Cl | . | . | 2 | 0 | . | .
CC(C)(C)C(=O)O[C@H]1CC[C@@]2(C)C(=CC(=O)C3C2CC[C@]2(C)C(=O)[C@@H](F)CC32)C1 (stereo partly drawn) | 0 | 3 | -2 | 5 | . | .
COc1cc(/C=C2\C[C@H]3[C@@H]4CC=C5C[C@@H](N6CCCC6)CC[C@]5(C)[C@H]4CC[C@]3(C)[C@H]2O)cc(OC)c1OC | . | . | -1 | 15 | . | .
CCCCCCn1c(O)c(C=Nc2ccccc2N2CCOCC2)c(=O)[nH]c1=S | 0 | 8 | 3 | 74* | -7 | -8
O=[N+]([O-])c1ccc(N(CCO)CCO)c2c1no[n+]2[O-] | . | . | -4 | -26 | . | .
O=c1c2ccccc2nc(/C=C/c2ccc3c(c2)OCO3)n1-c1ccccc1 | 0 | 11* | 4 | 0 | 1 | 9
Nc1c(C(=O)NC2CCCC2)c2nc3ccccc3nc2n1CC1CCCO1 (stereo not drawn) | 0 | -3 | 46* | 0 | 2 | -5
CCCCn1c(O)c(/C=N/NC(=O)c2ccncc2)c(=O)[nH]c1=S | -2 | 2 | 27 | 48* | -2 | -1
O=C1NC(=S)N(c2ccc(F)cc2)C(=O)/C1=C\c1ccoc1 | . | . | 30 | -12 | . | .
SMILES | Bfl-1 A1 inh | LANA-H2B inh | CSN inh | HNF4A DNA FP | ZTA counter | EBNA-1 inhibitor | others
O=C1NC(=S)N(c2ccc(F)cc2)C(=O)/C1=C/c1ccco1 | 0 | -1 | . | . | 25 | 78*
O=C(NCCN1CCC2(CC1)C(=O)NCN2c1cccc(F)c1)c1ccc2ccccc2c1 | . | . | -3 | -6 | . | .
Cc1c(P(=S)(c2ccccc2)c2ccccc2)[n+]2ccccc2n1C | . | . | 74*! | 75 | . | .
Cc1sc(-n2c(C)cc(C=C3C(=O)NC(=O)NC3=O)c2C)c(C#N)c1C | 0 | 17* | . | . | 4 | 9
CCn1nc(-c2ccccc2)nc2c(=O)n(C)c(=O)nc1-2 | 0 | 13 | 2 | 2 | 74* | -2
N#CC12CNCC1CN=N2 (stereo not drawn) | 1 | 18* | 1 | 1 | -2 | -1
COc1ccc(OC)c(N2C(=O)/C(=C/c3ccco3)C(=O)NC2=S)c1 | 1 | -3 | . | . | 75* | 103*
CN(C)C(=O)Oc1c(Cl)cc(Cl)c2cccnc12 | 0 | 1 | 1 | -3 | -14 | 3
COc1ccc(N2C(=O)/C(=C/c3ccc(C)o3)C(=O)NC2=S)cc1 | . | . | 28 | 15 | . | .
CCOc1ccc(N2C(=O)NC(=O)/C(=C\c3ccc(N4CCCCC4)o3)C2=O)cc1 | 1 | . | 138 | 181 | 0 | -2
COc1ccc(CC2C(=O)N(c3ccccc3)C(=O)N(c3ccccc3)C2=O)c(OC)c1 | . | 13* | 5 | 6 | 7 | -6
CC1CN1c1cc2c(c3c1ccn3C)C1CCC2C1 (stereo not drawn) | . | . | 4 | 0 | . | .
CC1=C2C(=O)C3C(CC=C4CC(O)CCC43C)C2CCC12OC1CC(C)CNC1C2C (stereo not drawn) | 0 | 0 | 0 | 0 | . | .
O=C(O)Cn1cc(/C=C2\C(=O)NC(=O)N(c3ccc(Cl)cc3)C2=O)c2ccccc21 | -1 | -4 | -4 | -3 | -6 | -16
Cc1ccc(OC(=O)N(C)C[C@H]2OCc3cnnn3CCCC(=O)N([C@H](C)CO)C[C@@H]2C)cc1 | . | . | -4 | -5 | . | .
CN1C(=O)/C(=C/c2ccc(Cl)s2)C(=O)NC1=S | 1 | -2 | 10 | 3 | 0 | -4
Cn1cc[n+](C)c1P(=S)(c1ccccc1)c1ccccc1 | 0 | -3 | 2 | 2 | -23 | -2
O=C1NC(=S)N(c2ccc(Cl)cc2)C(=O)/C1=C/N1CCN(C(=O)c2ccco2)CC1 | 0 | 4 | 43* | 16 | -8 | -9
O=c1[nH]c(=O)n(CCc2ccccc2)c(O)c1C=NCc1ccc2c(c1)OCO2 | 1 | 6 | 8 | -5 | -4 | 31* | EBNA-1 inh conf=46*;ZTA counter trip=-6
CN1CCN(c2ccc([N+](=O)[O-])c3no[n+]([O-])c23)CC1 | 3 | 38* | -72 | -76 | 3 | -7
COc1ccc(NC2=NC(C)(C)CS2)cc1 | 0 | -6 | -1 | 4 | -9 | 7
CN(C)/C=C/C(=O)C(Cl)(Cl)Cl | 1 | -2 | -2 | 38* | 2 | -6
COC(=O)C1=C(c2ccc(F)cc2F)C[C@@H]2CC[C@H]1N2C(=O)NCc1ccc(C(F)(F)F)cc1 | 1 | -8 | 2 | -1 | -7 | .
